Active and inactive are the calls of the source. No cut-off for these calls is given here.
Experiments:
L1210 [1] = test: Increase in life span of tumor L1210 leukemic mice 1-9 days after 400 mg/kg administered; assay type: functional, Mus musculus
Method in brief: (§1)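 Mice bearing L1210 or P388 leukemia were injected with drug at the listed dose per injection on the listed days after tumor-cell inoculation. ILS was the percentage increase in life span of treated mice over untreated tumor-bearing controls.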

L1210 [2] = test: In vitro inhibition of growth of L1210 mouse leukemic cells; assay type: functional; conditions: read-out: ID50 (the source's name)
Method in brief: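 L1210 cells grown in static suspension culture in Fischer's medium for leukemic cells of mice, exposed to a range of test-compound concentrations. Growth rate measured over 3 days.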

L1210 [3] = test: Toxicity against L1210 leukemic cells 1-9 days after administration of 400 mg/kg of the compound; No higher dose tested; assay type: functional, organism-based; set-up: dose 400 mg/kg; conditions: Mus musculus
Method in brief: (§2)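 Mice bearing L1210 or P388 leukemia were injected at the stated dose per injection on the listed days after tumor-cell inoculation. Host toxicity scores whether higher doses on the same schedule caused drug-induced shortening of life span: y = yes, n = no, nt = no higher dose tested.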

L1210 [4] = test: Increase in life span of tumor L1210 leukemic mice 1-5 days after 200 mg/kg administered; assay type: functional, Mus musculus; method in brief: as §1
L1210 [5] = test: Toxicity against L1210 leukemic cells 1-5 days after administration of 200 mg/kg of the compound; No higher dose tested; assay type: functional, organism-based; set-up: dose 200 mg/kg; conditions: Mus musculus; method in brief: as §2
L1210 [6] = test: Increase in life span of tumor L1210 leukemic mice 1-9 day after 200 mg/kg administered; assay type: functional, Mus musculus; method in brief: as §1
L1210 [7] = test: Toxicity against L1210 leukemic cells 1-9 days after administration of 200 mg/kg of the compound; Yes; assay type: functional, organism-based; set-up: dose 200 mg/kg; conditions: Mus musculus; method in brief: as §2
L1210 [8] = test: Toxicity against L1210 leukemic cells 1-5 days after administration of 400 mg/kg of the compound; nt= No higher dose tested; assay type: functional, organism-based; set-up: dose 400 mg/kg; conditions: Mus musculus; method in brief: as §2
L1210 [9] = test: Increase in life span of tumor L1210 leukemic mice 1-5 days after 400 mg/kg administered; assay type: functional, Mus musculus; method in brief: as §1
L1210 [10] = test: Toxicity against L1210 leukemic cells 1 day after administration of 133 mg/kg of the compound; No; assay type: functional, organism-based; set-up: dose 133 mg/kg; conditions: Mus musculus; method in brief: as §2
P388 [11] = test: Toxicity against P388 leukemic cells 1-9 days after administration of 25 mg/kg of the compound; No; assay type: functional, organism-based; set-up: dose 25 mg/kg; conditions: Mus musculus; method in brief: as §2
P388 [12] = test: Increase in life span of tumor P388 leukemic mice 1-9 days after 25 mg/kg administered; assay type: functional, Mus musculus
P388 (Mus musculus) = test: Increase in life span of tumor P388 leukemic mice 1-9 days after 9.3 mg/kg administered
L1210 [13] = test: Increase in life span of tumor L1210 leukemic mice 1 day after 133 mg/kg administered; assay type: functional, Mus musculus; method in brief: as §1
L1210 [14] = test: Number of mice surviving 1 day after 133 mg/kg administered; 1/6; assay type: functional, Mus musculus
L1210 [15] = test: Toxicity against L1210 leukemic cells 1-9 days after administration of 3.12 mg/kg of the compound; Yes; assay type: functional, organism-based; set-up: dose 3.12 mg/kg; conditions: Mus musculus; method in brief: as §2
P388 [16] = test: Toxicity against P388 leukemic cells 1-9 days after administration of 3 mg/kg of the compound; Yes; assay type: functional, organism-based; set-up: dose 3 mg/kg; conditions: Mus musculus; method in brief: as §2
L1210 [17] = test: Increase in life span of tumor L1210 leukemic mice 1-9 days after 3.12 mg/kg administered; assay type: functional, Mus musculus; method in brief: as §1
P388 [18] = test: Increase in life span of tumor P388 leukemic mice 1-9 days after 3 mg/kg administered; assay type: functional, Mus musculus; method in brief: as §1
P388 [19] = test: Toxicity against P388 leukemic cells 1,5,9 days after administration of 100 mg/kg of the compound; Yes; conditions: Mus musculus
L1210 [20] = test: Increase in life span of tumor L1210 leukemic mice 1-5 days after 25 mg/kg administered; assay type: functional, Mus musculus; method in brief: as §1
L1210 [21] = test: Number of mice surviving 1-5 days after 25 mg/kg administered; 1/12; assay type: functional, Mus musculus
P388 [22] = test: Increase in life span of tumor P388 leukemic mice 1,5,9 days after 100 mg/kg administered
L1210 [23] = test: Toxicity against L1210 leukemic cells 1-5 days after administration of 25 mg/kg of the compound; Yes; assay type: functional, organism-based; set-up: dose 25 mg/kg; conditions: Mus musculus; method in brief: as §2
L1210 [24] = test: Toxicity against L1210 leukemic cells 1-5 days after administration of 200 mg/kg of the compound; Yes; assay type: functional, organism-based; set-up: dose 200 mg/kg; conditions: Mus musculus; method in brief: as §2
L1210 [25] = test: Increase in life span of tumor L1210 leukemic mice 1-5 day after 200 mg/kg administered; assay type: functional, Mus musculus; method in brief: as §1
L1210 [26] = test: Increase in life span of tumor L1210 leukemic mice 1-9 days after 100 mg/kg administered; assay type: functional, Mus musculus; method in brief: as §1
L1210 [27] = test: Toxicity against L1210 leukemic cells 1-9 days after administration of 100 mg/kg of the compound; nt= No higher dose tested; assay type: functional, organism-based; set-up: dose 100 mg/kg; conditions: Mus musculus; method in brief: as §2

## OC[C@H]1OC(n2ncc3c(NCc4ccco4)ncnc32)[C@H](O)[C@@H]1O (some centres not stated)
L1210 [1]
  ILS: 6
L1210 [2]
  IC50: > 100000 nM
L1210 [3]
  Toxicity: No higher dose tested

## CN(C)c1ncnc2c1cnn2C1O[C@H](CO)[C@@H](O)[C@H]1O (some centres not stated)
L1210 [4]
  ILS: 0
L1210 [5]
  Toxicity: No higher dose tested

## OC[C@H]1OC(n2ncc3cncnc32)[C@H](O)[C@@H]1O (some centres not stated)
L1210 [6]
  ILS: -3
L1210 [2]
  IC50: > 100000 nM
L1210 [7]
  Toxicity: Active

## OC[C@H]1OC(n2ncc3c(S)ncnc32)[C@H](O)[C@@H]1O (some centres not stated)
L1210 [8]
  Toxicity: No higher dose tested
L1210 [9]
  ILS: -6

## O=c1[nH]cnc2c1cnn2[C@@H]1O[C@H](CO)[C@@H](O)[C@H]1O
L1210 [8]
  Toxicity: No higher dose tested
L1210 [9]
  ILS: 2

## Nc1ncnc2c1ncn2[C@@H]1O[C@H](CO)[C@@H](O)[C@H]1O [ADENOSINE]
L1210 [10]
  Toxicity: Not toxic
P388 [11]
  Toxicity: Not toxic
P388 [12]
  ILS: 54
L1210 [2]
  IC50: 400 nM
P388 (Mus musculus)
  ILS: 24
L1210 [13]
  ILS: 48
L1210 [14]
  Cures: 1

## COC(=N)c1nn(C2O[C@H](CO)[C@@H](O)[C@H]2O)c2ncnc(N)c12 (some centres not stated)
L1210 [8]
  Toxicity: No higher dose tested
L1210 [9]
  ILS: 64

## NC(=S)c1nn(C2O[C@H](CO)[C@@H](O)[C@H]2O)c2ncnc(N)c12 (some centres not stated)
L1210 [15]
  Toxicity: Active
P388 [16]
  Toxicity: Active
L1210 [17]
  ILS: 46
P388 [18]
  ILS: 34

## N/C(=N\O)c1nn(C2O[C@H](CO)[C@@H](O)[C@H]2O)c2ncnc(N)c12 (some centres not stated)
P388 [19]
  Toxicity: Active
L1210 [20]
  ILS: 78
L1210 [2]
  IC50: 180 nM
L1210 [21]
  Cures: 1
P388 [22]
  ILS: 33
L1210 [23]
  Toxicity: Active

## CSc1ncnc2c1cnn2C1O[C@H](CO)[C@@H](O)[C@H]1O (some centres not stated)
L1210 [24]
  Toxicity: Active
L1210 [2]
  IC50: 9000 nM
L1210 [25]
  ILS: 19

## N#Cc1nn(C2O[C@H](CO)[C@@H](O)[C@H]2O)c2ncnc(N)c12 (some centres not stated)
L1210 [26]
  ILS: 27
L1210 [2]
  IC50: 79 nM
L1210 [27]
  Toxicity: No higher dose tested

Source: ChEMBL document CHEMBL1121726, “Pyrazolopyrimidine nucleosides. 12. Synthesis and biological activity of certain pyrazolo[3,4-d]pyrimidine nucleosides related to adenosine” (1981)
